Measurements as given in ChEMBL document CHEMBL5370602, “Structure-Based Design of a Lead Compound Derived from Natural Schweinfurthins with Antitumor Properties That Target Oxysterol-Binding Protein” (J Med Chem, 2023).

Assays:
[1] = molecular target: T1, Oxysterol-binding protein 1 (Homo sapiens) (UniProt P22059); assay: Inhibition of human OSBP in human hTERT-RPE1 cells co-transfected with GFP-P4MSidM and TagBFP-betaGalT1 assessed as half life for inhibition of PI4P transfer by OBSP by immunofluorescence analysis; format: cell-based
T1 sequence (whole entry): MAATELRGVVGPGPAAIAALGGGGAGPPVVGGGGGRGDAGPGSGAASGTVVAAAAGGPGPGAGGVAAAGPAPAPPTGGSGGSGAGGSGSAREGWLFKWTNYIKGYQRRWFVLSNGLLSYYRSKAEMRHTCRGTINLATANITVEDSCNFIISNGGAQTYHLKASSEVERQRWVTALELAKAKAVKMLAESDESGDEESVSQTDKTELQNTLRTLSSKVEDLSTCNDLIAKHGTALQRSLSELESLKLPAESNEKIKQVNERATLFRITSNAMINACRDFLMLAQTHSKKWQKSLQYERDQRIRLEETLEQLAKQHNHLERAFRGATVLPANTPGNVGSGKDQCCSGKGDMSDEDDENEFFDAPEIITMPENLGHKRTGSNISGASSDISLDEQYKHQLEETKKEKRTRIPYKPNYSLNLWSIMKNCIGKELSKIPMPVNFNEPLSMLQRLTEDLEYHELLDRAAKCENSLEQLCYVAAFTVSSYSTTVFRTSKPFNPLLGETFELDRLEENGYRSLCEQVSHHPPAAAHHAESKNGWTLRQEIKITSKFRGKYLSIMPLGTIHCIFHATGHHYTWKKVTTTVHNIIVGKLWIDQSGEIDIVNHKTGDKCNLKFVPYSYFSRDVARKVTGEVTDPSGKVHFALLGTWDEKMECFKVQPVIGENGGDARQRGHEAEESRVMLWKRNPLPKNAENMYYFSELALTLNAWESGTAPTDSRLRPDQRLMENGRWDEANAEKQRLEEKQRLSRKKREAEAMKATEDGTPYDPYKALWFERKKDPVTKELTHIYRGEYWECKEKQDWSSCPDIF
Procedure, shortened: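 hTERT-RPE-1 cells electroporated with GFP-P4M^SidM (PI4P probe) and TagBFP-βGalT1, plated 18-24 h. Timelapse confocal imaging at 37 °C after compound addition, with P4M-GFP intensity at the TGN tracked over time and compared before and 50 min after addition. Mean of 4 to 6 independent experiments ± SEM.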

[2] = molecular target: mTORC2 (Homo sapiens) (UniProt P42345+Q6R327+Q9BVC4+Q9BPZ7); assay: Inhibition of mTORC2 signalling in human U-87 MG cells assessed as decrease in AKT phosphorylation at S473 residue at 0.05 to 1 uM incubated for 48 hrs by Western blot analysis; format: cell-based
Procedure, shortened: (§1)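 U-87 MG cells cultured two days, then exposed 48 h to increasing doses. Lysed in RIPA with protease inhibitors; 5 µg protein run on 4-20% SDS gels and transferred to PVDF. Probed for phospho/total AKT, S6, S6K, P62 and LC3, detected by ECL. Band intensities normalized to β-actin.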

[3] = test system: U-87 MG; assay: Induction of autophagy in human U-87 MG cells assessed as decrease in LC3I expression at 0.05 to 1 uM incubated for 48 hrs by Western blot analysis; format: functional, cell-based; conditions: U-87MG ATCC; procedure, shortened: as §1
[4] = Metabolic stability in mouse liver microsomes assessed as intrinsic clearance at 2.5 uM and measured upto 45 mins in presence of NADPH by LC-MS/MS analysis; format: ADME, Microsome; conditions: read-out: CLH
[5] = Metabolic stability in mouse liver microsomes assessed as compound remaining at 2.5 uM and measured after 45 mins in absence of NADPH by LC-MS/MS analysis; format: ADME, Microsome; conditions: read-out: Stability
[6] = Toxicity in immunodeficient nude mouse model xenografted with high alert medicated patient derived human GBM1 cells assessed as body weight change at 20 mg/kg,ip QD for 27 days cotreatment with Temozolomide at 42 mg/kg,po QD for 5 days; format: organism-based; conditions: in vivo, 648 h, time 27 day
Procedure, shortened: (§2)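 Female athymic nude mice bearing subcutaneous GBM1-HAM PDX fragments (20 mm³); treatment began day 11 post-implant at tumour volumes 75-196 mm³, 10 per group. Compound i.p. daily in cyclodextrin vehicle (17 days alone, 27 days in combination); temozolomide 42 mg/kg p.o. daily for 5 days in PBS/glucose/Tween 80. Calliper volumes three times weekly; body weight and clinical signs monitored.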

[7] = Toxicity in immunodeficient nude mouse model xenografted with high alert medicated patient derived human GBM1 cells assessed as clinical symptoms at 50 mg/kg,ip QD for 17 days; format: organism-based; conditions: in vivo, 408 h, time 17 day; procedure, shortened: as §2
[8] = Toxicity in immunodeficient nude mouse model xenografted with high alert medicated patient derived human GBM1 cells assessed as clinical symptoms at 50 mg/kg,ip QD for 27 days cotreatment with Temozolomide at 42 mg/kg,po QD for 5 days; format: organism-based; conditions: in vivo, 648 h, time 27 day; procedure, shortened: as §2
[9] = Antitumor activity in high alert medicated patient derived human GBM1 cells xenografted in immunodeficient nude mouse model assessed as change in tumor volume at 20 mg/kg,ip QD cotreatment with Temozolomide at 42 mg/kg,po QD and measured after 11 days relative to control; format: functional; conditions: time 11 day; procedure, shortened: as §2

In the case of `CC1(C)CCc2c(O)cc(/C=C/c3cc(O)c4c(c3)C[C@@H]3C(C)(C)[C@H](OC=O)CC[C@@]3(C)O4)cc2O1`, the T1/2 [1] is reported as 25 min, the inhibition [2] is reported as “Dose-Dependent Effect” and the Activity [3] is reported as “Dose-Dependent Effect”. For the same molecule, the microsomal CLint at 2.5 µM [4] was 120 µL/min/mg, the remaining at 0.75 h, 2.5 µM [5] was 16% and the Activity [6] was “Non-Toxic”. The Activity [7] was “Non-Toxic”, the Activity [8] was “Non-Toxic” and the Activity [9] was 396.24%.
